Converted amounts (≈) assume the structure as drawn. Values belong to the compound of their own block, whether it stands above or below them.
Columns and labels:
[1] = biological target: 3',5'-cyclic-AMP phosphodiesterase 4B (Homo sapiens, UniProt Q07343); assay: Inhibition of human recombinant PDE4B by scintillation proximity assay
Blood = assay: Inhibition of LPS-induced TNFalpha production in human whole blood; format: functional, tissue-based
[2] = Oral bioavailability in Sprague-Dawley CD rat at 1 mg/kg; format: ADME, organism-based; conditions: in vivo
Summary of the method: (§1)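 Male CD Sprague rats, each compound given intravenously and orally at 1 mg/kg. Pharmacokinetic parameters derived from both routes.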

[3] = Half life in Sprague-Dawley CD rat at 1 mg/kg, iv and 1 mg/kg, po; format: ADME, organism-based; conditions: in vivo; summary of the method: as §1
[4] = Clearance in Sprague-Dawley CD rat at 1 mg/kg, iv and 1 mg/kg, po; format: ADME, organism-based; conditions: in vivo; summary of the method: as §1
[5] = Solubility of the compound; format: physicochemical
[6] = AUC in Sprague-Dawley CD rat at 1 mg/kg, po; format: ADME, organism-based; parameters: dose 1 mg/kg, route oral; conditions: plasma; summary of the method: as §1
[7] = Selectivity for human recombinant PDE4B over PDE1
[8] = Selectivity for human recombinant PDE4B over PDE2
[9] = Selectivity for human recombinant PDE4B over PDE6
[10] = Selectivity for human recombinant PDE4B over PDE7
[11] = Selectivity for human recombinant PDE4B over bovine aorta PDE3; format: tissue-based
Summary of the method: (§2)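 Catalytic activity of human recombinant PDE4B, PDE3 purified from bovine aorta and human recombinant PDE5 was measured by scintillation proximity assay in 96-well format. Selectivity compares inhibition of PDE4B with inhibition of the other enzyme.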

Homo sapiens = organism: Homo sapiens; assay: Selectivity for human recombinant PDE4B over human recombinant PDE5; summary of the method: as §2

Sequence of 3',5'-cyclic-AMP phosphodiesterase 4B (Q07343 whole entry): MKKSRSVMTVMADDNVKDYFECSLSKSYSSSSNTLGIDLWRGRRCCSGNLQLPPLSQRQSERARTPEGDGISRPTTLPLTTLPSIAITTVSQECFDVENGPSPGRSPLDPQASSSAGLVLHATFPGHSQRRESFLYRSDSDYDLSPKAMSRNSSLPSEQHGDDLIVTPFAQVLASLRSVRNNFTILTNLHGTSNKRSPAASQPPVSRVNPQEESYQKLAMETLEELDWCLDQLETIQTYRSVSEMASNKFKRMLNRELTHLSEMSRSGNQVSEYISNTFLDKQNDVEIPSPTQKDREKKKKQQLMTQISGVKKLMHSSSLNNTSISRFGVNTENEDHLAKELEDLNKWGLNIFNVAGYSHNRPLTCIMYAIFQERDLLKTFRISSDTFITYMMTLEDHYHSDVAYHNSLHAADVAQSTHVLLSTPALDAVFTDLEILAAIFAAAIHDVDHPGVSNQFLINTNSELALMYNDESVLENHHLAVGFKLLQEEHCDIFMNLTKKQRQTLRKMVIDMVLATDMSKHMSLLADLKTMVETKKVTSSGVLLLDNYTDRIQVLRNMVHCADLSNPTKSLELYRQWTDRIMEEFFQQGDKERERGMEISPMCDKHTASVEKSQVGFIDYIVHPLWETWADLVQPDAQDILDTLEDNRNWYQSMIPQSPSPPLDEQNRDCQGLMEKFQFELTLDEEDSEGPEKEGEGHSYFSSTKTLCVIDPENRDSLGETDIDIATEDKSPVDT

SMILES: CNC(=O)c1cnc2ccc(S(C)(=O)=O)cc2c1Nc1cccc(OC)c1
IC50 [1]: 3160 nM

SMILES: CN(c1cccc(Cl)c1)c1c(C(N)=O)cnc2ccc(S(C)(=O)=O)cc12
IC50 [1]: 1000 nM

SMILES: COc1cccc(Nc2c(-c3nnc(C)o3)cnc3ccc(S(C)(=O)=O)cc23)c1
IC50 [1]: 20000 nM

SMILES: COc1cccc(Nc2c(C(N)=O)cnc3ccc(S(C)(=O)=O)cc23)c1
bioavailability [2]: 10%
half-life [3]: 1.1 h
clearance [4]: 10 mL/min/kg
solubility [5]: 5 µg/mL (≈ 13.5 µM)

SMILES: Cc1cc(S(C)(=O)=O)cc2c(Nc3cccc(C#N)c3)c(C(N)=O)cnc12
IC50 (Blood): 25.1 nM
bioavailability [2]: 27%
half-life [3]: 2.3 h
clearance [4]: 19 mL/min/kg
solubility [5]: 18 µg/mL (≈ 47.3 µM)
fold change (FC) [7]: > 100
fold change (FC) [8]: > 100
fold change (FC) [9]: > 100
fold change (FC) [10]: > 100

SMILES: CS(=O)(=O)c1ccc2ncc(C(N)=O)c(Sc3cccc(Cl)c3)c2c1
IC50 [1]: 20000 nM

SMILES: COc1cc(Nc2c(C(N)=O)cnc3c(Cl)cc(S(C)(=O)=O)cc23)ccc1F
IC50 (Blood): 7.94 nM
AUC [6]: 16 ng·h/mL

SMILES: CS(=O)(=O)c1ccc2ncc(C(N)=O)c(Nc3cccc(C(=O)O)c3)c2c1
IC50 [1]: 5010 nM

SMILES: CS(=O)(=O)c1ccc2ncc(C(N)=O)c(Oc3cccc(Cl)c3)c2c1
IC50 [1]: 3160 nM

SMILES: COc1cccc(Nc2cc(C(N)=O)nc3ccc(S(C)(=O)=O)cc23)c1
IC50 [1]: 7940 nM

SMILES: COc1cccc(Nc2c(CN)cnc3ccc(S(=O)(=O)c4ccccc4)cc23)c1
IC50 [1]: 251 nM

SMILES: COc1cc(Nc2c(C(N)=O)cnc3c(F)cc(S(C)(=O)=O)cc23)ccc1F
IC50 (Blood): 15.8 nM

SMILES: CS(=O)(=O)c1ccc2ncc(C(N)=O)c(NC3CCOCC3)c2c1
IC50 [1]: > 31600 nM

SMILES: COc1cccc(Nc2c(-c3nc(C)no3)cnc3ccc(S(C)(=O)=O)cc23)c1
IC50 [1]: 15800 nM

SMILES: CCc1cc(S(C)(=O)=O)cc2c(Nc3ccc(F)c(OC)c3)c(C(N)=O)cnc12
IC50 (Blood): 12.6 nM

SMILES: CS(=O)(=O)c1ccc2ncc(C(N)=O)c(N)c2c1
IC50 [1]: > 31600 nM

SMILES: O=C(Nc1c(Cl)cncc1Cl)c1ccc(OC(F)F)c(OCC2CC2)c1 [ROFLUMILAST]
IC50 (Blood): 20 nM
fold change (FC) [11]: > 300
fold change (FC) (Homo sapiens): > 300

SMILES: COc1cccc(Nc2c(C#N)cnc3ccc(S(C)(=O)=O)cc23)c1
IC50 [1]: 501 nM

SMILES: COc1cccc(Nc2c(C(=O)O)cnc3ccc(S(=O)(=O)c4ccccc4)cc23)c1
IC50 [1]: 12600 nM

Continued, in another order:

IC50 [1]: 79.4 nM
IC50 (Blood): 1260 nM
SMILES: CS(=O)(=O)c1ccc2ncc(C(N)=O)c(Nc3cccc(CN)c3)c2c1

IC50 [1]: 15.8 nM
IC50 (Blood): 251 nM
solubility [5]: 2 µg/mL (≈ 5.32 µM)
SMILES: CS(=O)(=O)c1ccc2ncc(C(N)=O)c(Nc3cccc(Cl)c3)c2c1

IC50 [1]: 5.01 nM
IC50 (Blood): 251 nM
AUC [6]: 81 ng·h/mL
SMILES: COc1cc(Nc2c(C(N)=O)cnc3c(OC)cc(S(C)(=O)=O)cc23)ccc1F

IC50 [1]: 0.316 nM
IC50 (Blood): 7.94 nM
bioavailability [2]: 82%
half-life [3]: 1.6 h
clearance [4]: 16 mL/min/kg
solubility [5]: 5 µg/mL (≈ 12.4 µM)
AUC [6]: 770 ng·h/mL
fold change (FC) [7]: > 100
fold change (FC) [8]: > 100
fold change (FC) [9]: > 100
fold change (FC) [10]: > 100
SMILES: COc1cc(Nc2c(C(N)=O)cnc3c(C)cc(S(C)(=O)=O)cc23)ccc1F

IC50 [1]: 100 nM
IC50 (Blood): 2000 nM
SMILES: CS(=O)(=O)c1ccc2ncc(C(N)=O)c(Nc3cccnc3)c2c1

IC50 [1]: 20 nM
IC50 (Blood): 316 nM
bioavailability [2]: 23%
half-life [3]: 0.9 h
clearance [4]: 16 mL/min/kg
SMILES: CS(=O)(=O)c1ccc2ncc(C(N)=O)c(Nc3cccc(C#N)c3)c2c1

IC50 [1]: 31.6 nM
IC50 (Blood): 158 nM
bioavailability [2]: 65%
half-life [3]: 1.9 h
clearance [4]: 21 mL/min/kg
solubility [5]: 4 µg/mL (≈ 10.3 µM)
AUC [6]: 530 ng·h/mL
SMILES: COc1cc(Nc2c(C(N)=O)cnc3ccc(S(C)(=O)=O)cc23)ccc1F

IC50 [1]: 6.31 nM
IC50 (Blood): 251 nM
bioavailability [2]: 47%
half-life [3]: 2 h
clearance [4]: 13 mL/min/kg
solubility [5]: 12 µg/mL (≈ 30.5 µM)
SMILES: CS(=O)(=O)c1ccc2ncc(C(N)=O)c(Nc3cccc(Cl)c3F)c2c1

IC50 [1]: 2.51 nM
IC50 (Blood): 25.1 nM
bioavailability [2]: 38%
half-life [3]: 1.7 h
clearance [4]: 38 mL/min/kg
solubility [5]: 43 µg/mL (≈ 112 µM)
SMILES: CS(=O)(=O)c1ccc2ncc(C(N)=O)c(Nc3cccc4c3CCO4)c2c1

IC50 [1]: 100 nM
solubility [5]: 30 µg/mL (≈ 83.9 µM)
fold change (FC) (Homo sapiens): > 300
SMILES: CS(=O)(=O)c1ccc2ncc(C(N)=O)c(Nc3cccc(O)c3)c2c1
fold change (FC) [11]: > 300

IC50 [1]: 1.58 nM
SMILES: COc1cccc(Nc2c(C(N)=O)cnc3ccc(S(=O)(=O)c4ccccc4)cc23)c1

From ChEMBL document CHEMBL1153265, “Quinolines as a novel structural class of potent and selective PDE4 inhibitors: optimisation for oral administration” (Bioorg Med Chem Lett, 2009)
